Measured values published in ChEMBL document CHEMBL4190346, “Structure-based design, synthesis, and biological evaluation of withaferin A-analogues as potent apoptotic inducers” (Eur J Med Chem, 2017).
The source made the active and inactive calls. The rule behind the calls is not given here.

Legend:
[1] = tested on: HeLa; experiment: Cytotoxicity against human HeLa cells assessed as reduction in cell viability using compound addition to cell culture cells in lag phase of growth and incubated for 48 hrs by MTT assay; type: functional, cell-based; settings: Homo sapiens, HeLa, 48 h; read-out: IC50
[2] = tested on: HeLa; experiment: Cytotoxicity against human HeLa cells assessed as reduction in cell viability using compound addition to cell culture cells in log phase of growth and incubated for 48 hrs by MTT assay; type: functional, cell-based; settings: Homo sapiens, HeLa, 48 h; read-out: IC50
[3] = tested on: A549; experiment: Cytotoxicity against human A549 cells assessed as reduction in cell viability using compound addition to cell culture cells in lag phase of growth and incubated for 48 hrs by MTT assay; type: functional, cell-based; settings: Homo sapiens, A549, 48 h; read-out: IC50
[4] = tested on: A549; experiment: Cytotoxicity against human A549 cells assessed as reduction in cell viability using compound addition to cell culture cells in log phase of growth and incubated for 48 hrs by MTT assay; type: functional, cell-based; settings: Homo sapiens, A549, 48 h; read-out: IC50
[5] = tested on: MCF7; experiment: Cytotoxicity against human MCF7 cells assessed as reduction in cell viability using compound addition to cell culture cells in lag phase of growth and incubated for 48 hrs by MTT assay; type: functional, cell-based; settings: Homo sapiens, MCF7, 48 h; read-out: IC50
[6] = tested on: MCF7; experiment: Cytotoxicity against human MCF7 cells assessed as reduction in cell viability using compound addition to cell culture cells in log phase of growth and incubated for 48 hrs by MTT assay; type: functional, cell-based; settings: Homo sapiens, MCF7, 48 h; read-out: IC50
[7] = tested on: Vero; experiment: Cytotoxicity against African green monkey Vero cells assessed as reduction in cell viability using compound addition to cell culture cells in lag phase of growth and incubated for 48 hrs by MTT assay; type: cell-based, Chlorocebus sabaeus; settings: Chlorocebus sabaeus, Vero, 48 h; read-out: IC50
[8] = tested on: Vero; experiment: Cytotoxicity against African green monkey Vero cells assessed as reduction in cell viability using compound addition to cell culture cells in log phase of growth and incubated for 48 hrs by MTT assay; type: cell-based, Chlorocebus sabaeus; settings: Chlorocebus sabaeus, Vero, 48 h; read-out: IC50
[9] = tested on: HeLa; experiment: Induction of apoptosis in human HeLa cells assessed as […] by measuring pNA release level at 32 uM incubated for 8 hrs using c-DEVD-pNA substrate by colorimetric assay; type: functional, cell-based
In short: (§1)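 HeLa cells in DMEM with 10% FBS were exposed for 4 h (fixed 24 or 32 level for 8 h). Staurosporine for 4 h served as the positive control. Cells were lysed at 4 °C for 10 min and centrifuged, and supernatant protein was measured by Bradford. Caspase-3 activity was read colorimetrically as nmol pNA/min/mL, with treated/untreated OD ratios. Values are means ± SD of three independent experiments in triplicate.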

[10] = tested on: HeLa; experiment: Induction of apoptosis in human HeLa cells assessed as increase in caspase-3 activity by measuring pNA release level at 8 uM incubated for 4 hrs using c-DEVD-pNA substrate by colorimetric assay; type: functional; in short: as §1
[11] = tested on: HeLa; experiment: Induction of apoptosis in human HeLa cells assessed as increase in caspase-3 activity by measuring pNA release level at 12 uM incubated for 4 hrs using c-DEVD-pNA substrate by colorimetric assay; type: functional; in short: as §1
[12] = tested on: HeLa; experiment: Induction of apoptosis in human HeLa cells assessed as increase in caspase-3 activity by measuring pNA release level at 16 uM incubated for 4 hrs using c-DEVD-pNA substrate by colorimetric assay; type: functional; in short: as §1
[13] = tested on: HeLa; experiment: Induction of apoptosis in human HeLa cells assessed as increase in caspase-3 activity by measuring pNA release level at 24 uM incubated for 4 hrs using c-DEVD-pNA substrate by colorimetric assay; type: functional; in short: as §1
[14] = tested on: HeLa; experiment: Induction of apoptosis in human HeLa cells assessed as increase in caspase-3 activity by measuring pNA release level at 32 uM incubated for 4 hrs using c-DEVD-pNA substrate by colorimetric assay; type: functional; in short: as §1
[15] = tested on: MCF7; experiment: Ratio of IC50 for cytotoxicity against human MCF7 cells incubated for 48 hrs to IC50 for cytotoxicity against human MCF7 cells incubated for 72 hrs; type: functional
[16] = tested on: MCF7 (Homo sapiens); experiment: Ratio of IC50 for cytotoxicity against human MCF7 cells incubated for 48 hrs to IC50 for cytotoxicity against human MCF7 cells incubated for 72 hrs
[17] = tested on: MCF7 (Homo sapiens); experiment: as above; remark: listed apart in the source
[18] = tested on: HeLa; experiment: Induction of apoptosis in human HeLa cells assessed increase in DNA fragmentation at 16 uM incubated for 12 hrs by ethidium bromide staining based agarose gel electrophoresis; type: functional, cell-based
In short: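 HeLa cells were incubated with the compounds at varying concentrations for 12 or 24 h. Controls were DMSO (solvent) and staurosporine 2 µM (positive). Adherent and floating cells were pooled, centrifuged at 500 g and washed twice in cold PBS. Genomic DNA was extracted with a kit, run on 1.8% agarose, stained with ethidium bromide and viewed under UV.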

| Structure (SMILES) | IC50 [1] [µM] | IC50 [2] [µM] | IC50 [3] [µM] | IC50 [4] [µM] | IC50 [5] [µM] | IC50 [6] [µM] | IC50 [7] [µM] | IC50 [8] [µM] | Activity [9] | Activity [10] [nmol/min/mL] | Activity [11] [nmol/min/mL] | Activity [12] [nmol/min/mL] | Activity [13] [nmol/min/mL] | Activity [14] [nmol/min/mL] | Ratio IC50 [15] | Ratio IC50 [16] | Ratio IC50 [17] | Activity [18] |
| --- | --- | --- | --- | --- | --- | --- | --- | --- | --- | --- | --- | --- | --- | --- | --- | --- | --- | --- |
| CCCC(=O)OCC1=C(C)C[C@H]([C@@H](C)[C@H]2CC[C@H]3[C@@H]4C[C@H]5O[C@]56[C@@H](OC(=O)CCC)C=CC(=O)[C@]6(C)[C@H]4CC[C@]23C)OC1=O | 1.9 | 1.6 | 2.8 | 1.9 | 1 | 1 | 1.6 | 0.7 | Active | 0.15 | 0.61 | 0.93 | 0.88 | 1.7 | – | – | – | – |
| CC1=C(COC(=O)c2ccoc2)C(=O)O[C@@H]([C@@H](C)[C@H]2CC[C@H]3[C@@H]4C[C@H]5O[C@]56[C@@H](OC(=O)c5ccoc5)C=CC(=O)[C@]6(C)[C@H]4CC[C@]23C)C1 | 2.9 | 3.8 | 3.6 | 3.8 | 1.5 | 1.7 | 0.9 | 0.9 | – | – | – | – | – | – | >3 | >3 | >3 | – |
| CC(=O)OCC1=C(C)C[C@H]([C@@H](C)[C@H]2CC[C@H]3[C@@H]4C[C@H]5O[C@]56[C@@H](OC(C)=O)C=CC(=O)[C@]6(C)[C@H]4CC[C@]23C)OC1=O | – | – | – | – | – | – | – | – | – | 0.33 | 0.42 | 0.5 | 1.06 | 0.68 | – | – | – | Active |
| CCC(=O)OCC1=C(C)C[C@H]([C@@H](C)[C@H]2CC[C@H]3[C@@H]4C[C@H]5O[C@]56[C@@H](O)C=CC(=O)[C@]6(C)[C@H]4CC[C@]23C)OC1=O | 1.6 | 1.1 | 1.6 | 2.1 | 2.3 | 1.2 | 0.9 | 1 | Active | 0.52 | 0.52 | 1.02 | 1.9 | 1.67 | >3 | >3 | >3 | – |
| CC1=C(C=O)C(=O)O[C@@H]([C@@H](C)[C@H]2CC[C@H]3[C@@H]4C[C@H]5O[C@]56[C@@H](O)C=CC(=O)[C@]6(C)[C@H]4CC[C@]23C)C1 | 6.5 | 10.9 | 15.7 | 13.5 | 3.7 | 2.1 | 4.4 | 3.6 | – | – | – | – | – | – | >3 | >3 | >3 | – |
| CNc1ccccc1C(=O)OCC1=C(C)C[C@H]([C@@H](C)[C@H]2CC[C@H]3[C@@H]4C[C@H]5O[C@]56[C@@H](O)C=CC(=O)[C@]6(C)[C@H]4CC[C@]23C)OC1=O | 1.6 | 4.2 | 3.7 | 4.7 | 1.6 | 1 | 1.2 | 1.6 | – | – | – | – | – | – | >3 | >3 | >3 | – |
| CC1=C(COC(=O)c2cccc3ccccc23)C(=O)O[C@@H]([C@@H](C)[C@H]2CC[C@H]3[C@@H]4C[C@H]5O[C@]56[C@@H](O)C=CC(=O)[C@]6(C)[C@H]4CC[C@]23C)C1 | 2 | 3.5 | 6.4 | 13.7 | 0.9 | 2.2 | 0.4 | 0.6 | – | – | – | – | – | – | >3 | >3 | >3 | – |
